Source: ChEMBL document CHEMBL4393723, “Caffeic acid phenethyl ester (CAPE)-derivatives act as selective inhibitors of acetylcholinesterase” (Eur J Med Chem, 2019)
pEC50, pKi: −log10 of the molar value. Values belong to the molecule of their own block, whether it stands above or below them.

Legend:
NIH3T3 = assay: Cytotoxicity against mouse NIH/3T3 cells measured after 96 hrs by SRB assay; type: cell-based; conditions: for pEC50: Mus musculus, NIH3T3, 96 h; for Activity: mouse, nih3t3, 96 h
In short: (§1)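 Cells seeded on day 0 and exposed from 24 h to at least six concentrations (1, 3, 7, 12, 20, 30 µM), with final DMSO/DMF at most 0.5%. After 96 h treatment, fixed in 10% TCA for 24 h at 4 °C and stained about 20 min with 0.4% SRB in 1% acetic acid. Bound dye dissolved in 10 mM Tris base, read at 570 nm. EC50 from 4-parameter Hill fit (top 100, bottom 0), three independent experiments in triplicate.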

MCF7 = assay: Cytotoxicity against human MCF7 cells measured after 96 hrs by SRB assay; type: cell-based; conditions: for pEC50: Homo sapiens, MCF7, 96 h; for Activity: human, mcf7, 96 h; in short: as §1
SW-1736 = assay: Cytotoxicity against human SW1736 cells measured after 96 hrs by SRB assay; type: cell-based; conditions: for pEC50: Homo sapiens, SW-1736, 96 h; for Activity: human, sw-1736, 96 h; in short: as §1
HT-29 = assay: Cytotoxicity against human HT-29 cells measured after 96 hrs by SRB assay; type: cell-based; conditions: for pEC50: Homo sapiens, HT-29, 96 h; for Activity: human, ht-29, 96 h; in short: as §1
A2780 = assay: Cytotoxicity against human A2780 cells measured after 96 hrs by SRB assay; type: cell-based; conditions: for pEC50: Homo sapiens, A2780, 96 h; for Activity: human, a2780, 96 h; in short: as §1
FaDu = assay: Cytotoxicity against human FADU cells measured after 96 hrs by SRB assay; type: cell-based; conditions: for pEC50: Homo sapiens, FaDu; for Activity: human, fadu; in short: as §1
[1] = Solubility of the compound; type: physicochemical
Acetylcholinesterase [2] = molecular target: T1, Acetylcholinesterase (Electrophorus electricus, UniProt O42275); assay: Mixed inhibition of electric eel AChE using acetylcholine iodide as substrate preincubated for 20 mins followed by substrate addition and measured every minute for 30 mins by Lineweaver-Burk plot analysis
Acetylcholinesterase [3] = molecular target: T1, Acetylcholinesterase; assay: Mixed inhibition of electric eel AChE using butyrylcholine iodide as substrate preincubated for 20 mins followed by substrate addition and measured every minute for 30 mins Dixon/Cornish-Bowden plot analysis

T1 sequence (O42275 whole entry): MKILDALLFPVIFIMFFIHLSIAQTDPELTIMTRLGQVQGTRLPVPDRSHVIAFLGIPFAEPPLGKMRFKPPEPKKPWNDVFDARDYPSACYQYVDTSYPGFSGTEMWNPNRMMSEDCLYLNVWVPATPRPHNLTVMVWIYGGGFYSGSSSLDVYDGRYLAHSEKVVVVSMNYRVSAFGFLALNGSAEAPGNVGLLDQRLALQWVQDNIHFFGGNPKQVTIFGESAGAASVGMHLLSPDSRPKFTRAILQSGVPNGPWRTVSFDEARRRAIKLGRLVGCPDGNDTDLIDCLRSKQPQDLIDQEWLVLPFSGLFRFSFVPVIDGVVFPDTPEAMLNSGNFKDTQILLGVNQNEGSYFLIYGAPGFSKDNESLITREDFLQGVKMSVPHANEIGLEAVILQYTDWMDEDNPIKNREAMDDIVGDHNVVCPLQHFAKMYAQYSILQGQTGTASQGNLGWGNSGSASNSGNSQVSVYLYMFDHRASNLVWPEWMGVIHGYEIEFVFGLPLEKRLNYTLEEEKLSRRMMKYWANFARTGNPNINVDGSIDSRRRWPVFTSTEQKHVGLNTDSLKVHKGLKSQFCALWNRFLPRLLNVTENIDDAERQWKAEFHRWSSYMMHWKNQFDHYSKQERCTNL

Compound: COc1ccc(/C=C/C(=O)OCCc2ccccc2)cc1OC
- pEC50 (NIH3T3): 4.75
- pEC50 (MCF7): 4.79
- pEC50 (SW-1736): 4.78
- pEC50 (HT-29): 4.78
- pEC50 (A2780): 4.77
- pEC50 (FaDu): 4.76

- solubility [1]: Insoluble
Compound: O=C(/C=C/c1ccc(OCc2ccccc2)c(OCc2ccccc2)c1)OCCc1ccc(OC(=O)/C=C/c2ccc(OCc3ccccc3)c(OCc3ccccc3)c2)cc1

Compound: O=C(/C=C/c1ccc(OCc2ccccc2)c(OCc2ccccc2)c1)OCCc1ccccc1O
- pKi (Acetylcholinesterase [2]): 5.07
- pKi (Acetylcholinesterase [3]): 4.92

- solubility [1]: Insoluble
Compound: O=C(/C=C/c1ccc(OCc2ccccc2)c(OCc2ccccc2)c1)OCCc1cccc(OC(=O)/C=C/c2ccc(OCc3ccccc3)c(OCc3ccccc3)c2)c1

Compound: COc1cc(/C=C/C(=O)OCCc2ccccc2)cc(OC)c1OCCc1ccccc1
- pKi (Acetylcholinesterase [2]): 5.71
- Activity (NIH3T3): Non-Toxic
- Activity (MCF7): Non-Toxic
- Activity (SW-1736): Non-Toxic
- Activity (HT-29): Non-Toxic
- Activity (A2780): Non-Toxic
- Activity (FaDu): Non-Toxic
- pKi (Acetylcholinesterase [3]): 5.61

- solubility [1]: Insoluble
Compound: O=C(/C=C/c1ccc(OCc2ccccc2)c(OCc2ccccc2)c1)OCCc1ccccc1OC(=O)/C=C/c1ccc(OCc2ccccc2)c(OCc2ccccc2)c1

Compound: O=C(/C=C/c1ccc(OCc2ccccc2)c(OCc2ccccc2)c1)OCCc1ccc(OC(=O)/C=C/c2ccc(OCc3ccccc3)c(OCc3ccccc3)c2)c(OC(=O)/C=C/c2ccc(OCc3ccccc3)c(OCc3ccccc3)c2)c1
- pKi (Acetylcholinesterase [2]): 6.14
- Activity (NIH3T3): Non-Toxic
- Activity (MCF7): Non-Toxic
- Activity (SW-1736): Non-Toxic
- Activity (HT-29): Non-Toxic
- Activity (A2780): Non-Toxic
- Activity (FaDu): Non-Toxic
- pKi (Acetylcholinesterase [3]): 5.74

Compound: O=C(/C=C/c1cccc(Cl)c1)OCCc1ccccc1
- pKi (Acetylcholinesterase [2]): 4.85
- pKi (Acetylcholinesterase [3]): 4.25

Compound: COc1ccc(/C=C/C(=O)OCCc2ccccc2)c(OC)c1
- pKi (Acetylcholinesterase [2]): 4.92
- pKi (Acetylcholinesterase [3]): 4.46

Compound: O=C(/C=C/c1cccc(Br)c1)OCCc1ccccc1
- pKi (Acetylcholinesterase [2]): 5.05
- pKi (Acetylcholinesterase [3]): 4.51

Compound: O=C(/C=C/c1ccc(O)c(O)c1)OCCc1ccccc1 [CAFFEIC ACID PHENETHYL ESTER]
- pEC50 (NIH3T3): 4.67
- pEC50 (MCF7): 4.92
- pEC50 (SW-1736): 5.33
- pEC50 (HT-29): < 4.52
- pEC50 (A2780): 5.46
- pEC50 (FaDu): 4.92
